First the molecules themselves.
B1: tRNA (parent)
chain: GUUCCGUUGGCGUAAUGGUAACGCGUCUCCCUCCUAAGGAGAAGACUGCGGGUUCGAGUCCCGUACGGAACG

In the RNAGym collection of RNA variant scans (doi:10.1126/science.aae0568) one finds yeast fitness data, which are given here for 167 variants.

Fewer inactive variants are shown than the library holds. Some results are limits rather than exact numbers.

In this data set the parent is B1. As to the kind of experiment: yeast fitness relative to wild type (ratio to wild type); higher = fitter; tRNA-Arg(CCU), competitive growth, 37 C, YPD. The method, boiled down:
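Start and end populations of a pooled competition were compared by 100-nucleotide paired-end sequencing of gene amplicons. The Saccharomyces cerevisiae strains carried tRNA-Arg(CCU) gene variants at the native genomic locus, synthesised with a 3% per-site mutation rate at 69 sites, and competed in YPD at 37°C for 24 hours in six parallel replicates. Darwinian fitness relative to wild type was based on the change in genotype frequencies. Genotypes required ≥ 100 starting reads, and estimates < 0.5 were set to 0.5.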
As to C4U C24G U26A U28G C66A, the yeast fitness is no more than 0.5. The value for G17C G18C was 0.576; that for C4G A65C A69C was no more than 0.5. Take G10A U13A C30U C55G G58C: the yeast fitness is no more than 0.5.

Consider C4A U7A C31A U54A, for which the yeast fitness is no more than 0.5. The value for U2G C27G G67U was no more than 0.5; that for U16A G25C A40C C49U was no more than 0.5.

Take A36G C49U A69C: the yeast fitness came out at 0.836. Next, G25A C55U: 0.84; U8A C24U U28C A40C G67C: no more than 0.5.

As to A15U C46U C66U A69G, the yeast fitness is no more than 0.5. Next, G12A A14G: 0.958. The value for G6A A43C C62A was 0.551; that for U13G C27U G44A A57U was no more than 0.5; that for G12A G41A G51C was no more than 0.5. Regarding G38A C61A, the yeast fitness amounted to 0.646. Next, C4A G38C G68A A69C: no more than 0.5; C60A C66U G68C: no more than 0.5; C22G C31G U53A: no more than 0.5. Next, A14G U47C A69C: 0.706; A43C A45G G48A G58A A65U: no more than 0.5. Next, C33G A57G C61G G63A A65G C66U: no more than 0.5. As to C5U C22A G25A C66U, the yeast fitness is no more than 0.5. On to C4A A36G G44U G51C A65U, for which the yeast fitness was no more than 0.5. Turning to A14C G25A C33G A36U A45G G52C, the yeast fitness was no more than 0.5. The value for U16G G18C U59A A65U C66A was no more than 0.5; that for U7C C11G U26C was no more than 0.5. The value for C46U G63C was 0.753; that for G6C G12C C29A was no more than 0.5. Next, G25C U26G C46G C62G: no more than 0.5; U3A C34U C49A G52A: 0.622; C4A G38A G51A: 0.54.

On to G52C G68A, for which the yeast fitness worked out at 0.583. Next, U3C A40G C46A A65G: 0.763; C31G U47G U53G C61U G68A: no more than 0.5; A14U C34G C61G: no more than 0.5. The value for G17A U54A was 0.566. The value for G6A U28A G51A A57U was no more than 0.5; that for U2G U7C C29G C60A was no more than 0.5; that for A15C A43C was 0.609.

For A15U G51A, the yeast fitness is 0.722. Next, C11A A40G C49G C62G: 0.794.

For A36G G38C G58C, the yeast fitness stood at 0.687. The value for C27A A37U C61U was no more than 0.5; that for C5U U28C C29G C61U was 0.563. The value for G12A C31U C61U A70G was 0.541; that for C22U A37G G48C C55U was 0.64.

For the variant U13C C33U, the yeast fitness stood at 0.744. Next, U35A A43C C49A: 0.566.

As to U13A A40C A69G, the yeast fitness was determined as 0.629. In the case of A45C C46G G68A, the yeast fitness came out at 0.678. The value for U47A U64A was 0.677; that for C27U C49A was 0.785; that for U19A C34G A43C C49U was no more than 0.5. Consider U8C C66U, for which the yeast fitness worked out at 0.892. Next, U7A A15C C27A U47C G58C: no more than 0.5; C31G G67C A69U: no more than 0.5; C5U G56A A65U: 0.854. The value for A15U C27G U28C C62G was 0.534; that for C5U C34A G38C was no more than 0.5; that for C22G C24G U47C was 0.642. The value for G23C C24A U32C A65U G68A was no more than 0.5.

U2A A20C C33A C55U: the yeast fitness was no more than 0.5. G23A U35C: the yeast fitness was 0.572. Next, G10A A15C G25A U47C C66U: 0.558.

Take C29G A65C: the yeast fitness stood at 0.564. Next, C4U A69G: 0.901. Regarding C5U G17C C29A C46G G56A, the yeast fitness was no more than 0.5. Next, U8G A37C G52C G58C: no more than 0.5. In the case of A36G C66U A69U, the yeast fitness came out at 0.76. As for A65U G68A, the yeast fitness turned out to be 0.729. Next, G10A C33U G56C C66A: no more than 0.5. Turning to G9C A36U A45C G52A, the yeast fitness was no more than 0.5. Turning to U16C C30A, the yeast fitness was 0.834.

C22A C31G: the yeast fitness is 0.749. Turning to U26A U54A G58A, the yeast fitness was no more than 0.5. The value for C24G C30G C31U U35A A36U G44A G63C was 0.86; that for C5G A42G U64C was 0.72; that for U3A A15C U35A G52C C55A was no more than 0.5. The value for A15C U19A A21G C22G C30U C55G was no more than 0.5; that for C4U U28C A36C was no more than 0.5; that for U2A U19C was 0.867. Consider G48C A69U, for which the yeast fitness is 0.95. Next, G6C C24G C34U U53C C55G C62A: 0.557; C31G A37U: 0.728; A15U U26A C31A G67U: no more than 0.5. The value for U53A C60G G67A A70C was no more than 0.5; that for C29U C31G G38A G51A G58C was no more than 0.5. As to A20U G39C A40G C49U C55G, the yeast fitness is no more than 0.5.

Consider C11U A20C U47G, for which the yeast fitness was no more than 0.5.

In the case of U3G U8C G50C G68C, the yeast fitness is no more than 0.5. Next, C24G C31A U64A: no more than 0.5; C4U U16A A37U A65U: no more than 0.5; U3A C46U G48A C55U U59A: no more than 0.5.

In the case of G63A C66G, the yeast fitness was 0.678. The value for G23U C49U C55A C66U was no more than 0.5; that for G10C A65U was 0.767. Next, A20C G44C A70U: 0.573; A14G A15U U53C A69U: 0.599; C29G A69G: no more than 0.5. The value for G12A A15C C62G A65C was no more than 0.5; that for U7G G9A C31G A36G was 0.576. For C4G C24U, the yeast fitness turned out to be 0.993. On to U16C C33U A36C A45C U64G, for which the yeast fitness is no more than 0.5. Next, C27G A65G: 0.694; C11U A15C G56A: 0.57. On to U3G U8C A43C, for which the yeast fitness was no more than 0.5. Take C4G G17A C61U: the yeast fitness turned out to be 0.56. As to G17A C62U, the yeast fitness was determined as 0.736. Next, A21U U26A: 0.722. Next, A15G A36C G50A: no more than 0.5. C31U A37G G68C: the yeast fitness is no more than 0.5. The value for U28C A43C G44C C61G A65U was no more than 0.5; that for C11U U16A was 0.819; that for U8C A15U C22U A40C G48C U54C C62U was 0.557. The value for A40C A42C G68C was 0.569; that for C5U A14C C61U was 0.562.

G12A G18C C29U: the yeast fitness was determined as 0.599. The value for A14U C49A was 0.543. The value for U13A U28C C55U was 0.741; that for C5U U28C C29G was no more than 0.5. In the case of C30A G51C, the yeast fitness was found to be 0.508. Next, A21C C34U C49U: no more than 0.5; U13A G50C A70U: no more than 0.5; U8C G44A: 1.01. The value for A14U C33G A37G A40C C49G G67C was no more than 0.5. The value for C46U C49G was 0.997; that for C5U A14U C30U G39C was no more than 0.5. For G23A C31G A45C G52C, the yeast fitness is no more than 0.5. The value for A43U C61G was 0.716; that for G44U was 1.01. Next, C22G U35G: 0.62; U19A C22G A45U C49U U64A: no more than 0.5; G18A C30U A40G C46U: no more than 0.5. The value for C11U G12A C24U C34G was no more than 0.5.

A14C G25C C27G C34U U35A G38A C66U: the yeast fitness was no more than 0.5.

Regarding C5G A40U A42G U53A U54A, the yeast fitness is no more than 0.5. As for U3A C34U G56C, the yeast fitness was no more than 0.5.

Take G23A C30U C62A G68A: the yeast fitness is 0.575. Next, U3A C30U A42G C61U: 0.602; A15U C22G G58C G68A: no more than 0.5. The value for U2G U19A A21G C31U A65U G67C was no more than 0.5; that for C4A A21C G39C C49G was 0.511. The value for C11A A40G A43U U59G was no more than 0.5. With G12C C22U C31A C60G, the yeast fitness was no more than 0.5. The value for U32G G68C was 0.703. The value for U13C G58C was 0.922; that for G6A U13G C27U C61G was 0.667.

With A21G C27U G56C, the yeast fitness amounted to 0.57. Next, U16C A57U: 0.686; G6A A21C U47A C61A A70C: no more than 0.5. Next, U8G G9C U54G: no more than 0.5; A14C U16A C66U: no more than 0.5; C29G U35C U54C C61A: no more than 0.5. The value for A43C C46A G67A was 0.538; that for C24A C31A was 0.603.

As to A21C C34U C66U, the yeast fitness was no more than 0.5. For C11U U13A G25A U28A C31A A43C C60G C61G C62U, the yeast fitness came to 0.581. The value for G18C G23A G25C A37G A43C was no more than 0.5; that for U3A G56C G67C was 0.573. The value for U2C U16A G38C G63A was 0.552. G9A U16C C29G C31A C33G G41A A43G: the yeast fitness is no more than 0.5. Turning to A43U G58C, the yeast fitness came to 0.892. Turning to A15G C34U A40U U54C, the yeast fitness is no more than 0.5. In the case of U13A G58A, the yeast fitness turned out to be 1.06. Next, C27G C29U C49U: no more than 0.5; G6A G17C U19C C29A A70G: no more than 0.5.
